According to ChEMBL document CHEMBL2010797, “Exploring aigialomycin d and its analogues as protein kinase inhibitors for cancer targets” (ACS Med Chem Lett, 2011):

Tests used:
[1] = target: Cyclin-dependent kinase 2/cyclin A (Homo sapiens) (UniProt P24941+P20248+P78396); assay: Inhibition of CDK2/cyclin A using 5-FAM-GGGPATPKKAKKL-COOH as substrate at 10 uM after 1 hr by IMAP assay; type: protein-complex assay
How it was run: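 IMAP fluorescence-polarization enzyme assay on CDK2/cyclin A, testing competition at the ATP site. Compounds tested at 10 μM, with purvalanol A at 1 μM as reference. Percent inhibition is the average ± SD of three independent experiments, or the mean of two for some compounds.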

[2] = target: T1, MAP kinase-interacting serine/threonine-protein kinase 2 (Homo sapiens, UniProt Q9HBH9); assay: Inhibition of MNK2 using 5-FAM-TATKSGSTTKNRFVV-NH2 as substrate preincubated for 1 hr prior substrate addition measured after 2 hrs by IMAP assay
Target sequence in this assay (Q9HBH9 whole entry): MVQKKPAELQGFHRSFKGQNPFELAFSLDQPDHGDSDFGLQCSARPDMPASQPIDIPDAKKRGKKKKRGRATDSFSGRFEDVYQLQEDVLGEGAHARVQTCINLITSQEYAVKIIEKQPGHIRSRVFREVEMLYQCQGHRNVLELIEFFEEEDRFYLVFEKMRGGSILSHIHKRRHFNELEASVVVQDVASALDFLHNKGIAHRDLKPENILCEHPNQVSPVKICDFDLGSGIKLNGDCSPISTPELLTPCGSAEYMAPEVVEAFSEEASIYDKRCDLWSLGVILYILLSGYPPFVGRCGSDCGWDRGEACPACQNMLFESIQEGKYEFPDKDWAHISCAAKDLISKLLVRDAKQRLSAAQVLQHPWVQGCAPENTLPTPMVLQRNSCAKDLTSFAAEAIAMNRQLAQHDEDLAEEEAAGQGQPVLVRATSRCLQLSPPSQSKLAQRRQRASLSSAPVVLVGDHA

[3] = target: Cyclin-dependent kinase 2/cyclin A (Homo sapiens, UniProt P24941); assay: Inhibition of CDK2/cyclin A using 5-FAM-GGGPATPKKAKKL-COOH as substrate after 1 hr by IMAP assay; type: protein-complex assay
How it was run: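 IMAP fluorescence-polarization assay on CDK2/cyclin A. IC50 taken from dose–response curves, given as average ± SD of three independent experiments, or the mean of two for one compound.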

[4] = Inhibition of MEK
[5] = Inhibition of MAP
[6] = target: T2, Protein kinase C epsilon type (Homo sapiens, UniProt Q02156); assay: Inhibition of PRKCE
T2 sequence (Q02156 whole entry): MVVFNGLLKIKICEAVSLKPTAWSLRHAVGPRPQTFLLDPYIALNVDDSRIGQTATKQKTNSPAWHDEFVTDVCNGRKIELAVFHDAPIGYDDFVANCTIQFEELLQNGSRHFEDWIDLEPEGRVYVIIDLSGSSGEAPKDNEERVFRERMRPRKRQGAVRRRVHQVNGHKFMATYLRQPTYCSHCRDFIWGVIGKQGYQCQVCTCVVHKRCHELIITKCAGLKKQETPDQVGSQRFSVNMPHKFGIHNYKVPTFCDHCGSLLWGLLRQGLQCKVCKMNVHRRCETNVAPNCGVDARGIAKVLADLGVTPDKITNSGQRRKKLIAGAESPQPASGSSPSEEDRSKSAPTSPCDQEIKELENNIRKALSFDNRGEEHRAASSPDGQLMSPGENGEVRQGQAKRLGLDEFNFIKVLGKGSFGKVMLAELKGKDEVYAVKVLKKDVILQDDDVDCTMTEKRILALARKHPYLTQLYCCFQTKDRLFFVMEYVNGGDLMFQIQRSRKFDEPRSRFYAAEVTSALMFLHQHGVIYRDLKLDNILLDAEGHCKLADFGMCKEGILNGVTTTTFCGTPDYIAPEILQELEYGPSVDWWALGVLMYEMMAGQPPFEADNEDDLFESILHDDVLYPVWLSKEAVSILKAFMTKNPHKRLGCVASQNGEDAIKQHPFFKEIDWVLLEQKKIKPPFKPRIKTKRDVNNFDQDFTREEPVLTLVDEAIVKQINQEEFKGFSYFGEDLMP

[7] = target: Cyclin-dependent kinase 1 (Homo sapiens, UniProt P06493); assay: Inhibition of CDK1
Sequence of Cyclin-dependent kinase 1 (P06493 whole entry): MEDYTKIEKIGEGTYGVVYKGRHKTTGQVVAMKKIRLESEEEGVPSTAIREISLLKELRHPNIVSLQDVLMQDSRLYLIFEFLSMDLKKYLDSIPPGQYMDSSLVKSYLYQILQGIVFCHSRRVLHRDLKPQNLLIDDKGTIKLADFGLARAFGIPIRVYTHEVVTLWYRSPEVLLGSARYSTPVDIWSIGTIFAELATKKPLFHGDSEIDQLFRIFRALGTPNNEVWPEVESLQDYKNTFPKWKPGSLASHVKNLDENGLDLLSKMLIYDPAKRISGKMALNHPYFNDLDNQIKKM

[8] = target: Tyrosine-protein kinase receptor UFO (Homo sapiens) (UniProt P30530); assay: Inhibition of AXL assessed as enzyme activity at 10 uM relative to control; design: scale not given: the % may be the effect or the level left
How it was run: (§1)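 Single-point test at 10 μM in a 96-kinase screening panel. Reported as % of a DMSO negative control, where a lower value means stronger inhibition.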

[9] = target: T3, Receptor-type tyrosine-protein kinase FLT3 (Homo sapiens, UniProt P36888); assay: Inhibition of FLT3
T3 sequence (P36888 whole entry): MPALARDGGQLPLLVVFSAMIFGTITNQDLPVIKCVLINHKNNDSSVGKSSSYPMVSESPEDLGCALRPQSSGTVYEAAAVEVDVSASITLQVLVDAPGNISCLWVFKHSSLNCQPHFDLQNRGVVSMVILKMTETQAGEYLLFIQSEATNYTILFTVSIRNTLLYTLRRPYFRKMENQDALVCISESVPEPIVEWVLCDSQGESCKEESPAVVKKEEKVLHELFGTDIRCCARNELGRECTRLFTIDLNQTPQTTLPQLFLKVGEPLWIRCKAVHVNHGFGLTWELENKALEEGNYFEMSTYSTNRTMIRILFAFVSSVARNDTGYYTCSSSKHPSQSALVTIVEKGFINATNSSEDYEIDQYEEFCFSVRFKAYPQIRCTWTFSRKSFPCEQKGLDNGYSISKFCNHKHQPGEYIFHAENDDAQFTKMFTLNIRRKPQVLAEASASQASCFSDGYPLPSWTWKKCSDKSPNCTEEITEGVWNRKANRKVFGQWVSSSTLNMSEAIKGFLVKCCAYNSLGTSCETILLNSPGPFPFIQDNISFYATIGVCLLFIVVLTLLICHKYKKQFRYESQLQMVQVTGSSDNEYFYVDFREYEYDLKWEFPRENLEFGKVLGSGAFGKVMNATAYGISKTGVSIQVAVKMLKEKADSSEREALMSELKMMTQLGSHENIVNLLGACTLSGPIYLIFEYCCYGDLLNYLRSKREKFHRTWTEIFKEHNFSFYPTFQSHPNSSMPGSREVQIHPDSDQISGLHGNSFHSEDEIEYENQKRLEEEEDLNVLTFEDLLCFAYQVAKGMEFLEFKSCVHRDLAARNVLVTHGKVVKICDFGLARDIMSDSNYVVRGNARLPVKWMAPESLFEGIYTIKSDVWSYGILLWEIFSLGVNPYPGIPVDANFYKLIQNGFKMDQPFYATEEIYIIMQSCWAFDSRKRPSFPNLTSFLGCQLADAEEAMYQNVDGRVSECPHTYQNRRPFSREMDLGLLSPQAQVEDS

[10] = target: T4, Protein kinase C epsilon type (Homo sapiens) (UniProt Q02156); assay: Inhibition of PRKCE assessed as enzyme activity at 10 uM relative to control; design: scale not given: the % may be the effect or the level left; how it was run: as §1
T4 sequence (whole entry): T2 sequence (Q02156 whole entry)

[11] = target: T5, Serine/threonine-protein kinase PLK4 (Homo sapiens, UniProt O00444); assay: Inhibition of PLK4
T5 sequence (O00444 whole entry): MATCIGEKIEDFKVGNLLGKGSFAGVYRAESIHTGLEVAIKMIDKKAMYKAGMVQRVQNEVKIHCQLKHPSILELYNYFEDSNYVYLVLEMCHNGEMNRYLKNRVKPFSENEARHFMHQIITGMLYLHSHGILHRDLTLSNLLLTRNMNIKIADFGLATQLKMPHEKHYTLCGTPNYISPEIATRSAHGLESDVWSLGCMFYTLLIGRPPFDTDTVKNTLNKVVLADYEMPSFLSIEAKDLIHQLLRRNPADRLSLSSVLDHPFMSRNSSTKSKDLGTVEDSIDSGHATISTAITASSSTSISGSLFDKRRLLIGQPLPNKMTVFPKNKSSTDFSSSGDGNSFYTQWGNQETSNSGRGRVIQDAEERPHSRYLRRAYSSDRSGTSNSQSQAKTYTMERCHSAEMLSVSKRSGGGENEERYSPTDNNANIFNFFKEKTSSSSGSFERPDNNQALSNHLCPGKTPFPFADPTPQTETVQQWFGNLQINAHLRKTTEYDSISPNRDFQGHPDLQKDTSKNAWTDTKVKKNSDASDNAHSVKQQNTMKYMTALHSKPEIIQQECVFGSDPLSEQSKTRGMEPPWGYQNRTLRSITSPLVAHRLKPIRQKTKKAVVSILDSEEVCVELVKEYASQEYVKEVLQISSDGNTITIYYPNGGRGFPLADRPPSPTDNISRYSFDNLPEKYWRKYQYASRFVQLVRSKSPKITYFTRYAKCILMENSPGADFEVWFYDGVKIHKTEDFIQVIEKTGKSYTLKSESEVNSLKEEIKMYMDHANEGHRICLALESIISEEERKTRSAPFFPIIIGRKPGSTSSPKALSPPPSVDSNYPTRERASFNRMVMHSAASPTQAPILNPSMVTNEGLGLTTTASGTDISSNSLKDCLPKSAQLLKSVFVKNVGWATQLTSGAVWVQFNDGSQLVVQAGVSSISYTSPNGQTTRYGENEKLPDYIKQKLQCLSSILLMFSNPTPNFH

[12] = target: T6, Tyrosine-protein kinase receptor UFO (Homo sapiens, UniProt P30530); assay: Inhibition of AXL
T6 sequence (P30530 whole entry): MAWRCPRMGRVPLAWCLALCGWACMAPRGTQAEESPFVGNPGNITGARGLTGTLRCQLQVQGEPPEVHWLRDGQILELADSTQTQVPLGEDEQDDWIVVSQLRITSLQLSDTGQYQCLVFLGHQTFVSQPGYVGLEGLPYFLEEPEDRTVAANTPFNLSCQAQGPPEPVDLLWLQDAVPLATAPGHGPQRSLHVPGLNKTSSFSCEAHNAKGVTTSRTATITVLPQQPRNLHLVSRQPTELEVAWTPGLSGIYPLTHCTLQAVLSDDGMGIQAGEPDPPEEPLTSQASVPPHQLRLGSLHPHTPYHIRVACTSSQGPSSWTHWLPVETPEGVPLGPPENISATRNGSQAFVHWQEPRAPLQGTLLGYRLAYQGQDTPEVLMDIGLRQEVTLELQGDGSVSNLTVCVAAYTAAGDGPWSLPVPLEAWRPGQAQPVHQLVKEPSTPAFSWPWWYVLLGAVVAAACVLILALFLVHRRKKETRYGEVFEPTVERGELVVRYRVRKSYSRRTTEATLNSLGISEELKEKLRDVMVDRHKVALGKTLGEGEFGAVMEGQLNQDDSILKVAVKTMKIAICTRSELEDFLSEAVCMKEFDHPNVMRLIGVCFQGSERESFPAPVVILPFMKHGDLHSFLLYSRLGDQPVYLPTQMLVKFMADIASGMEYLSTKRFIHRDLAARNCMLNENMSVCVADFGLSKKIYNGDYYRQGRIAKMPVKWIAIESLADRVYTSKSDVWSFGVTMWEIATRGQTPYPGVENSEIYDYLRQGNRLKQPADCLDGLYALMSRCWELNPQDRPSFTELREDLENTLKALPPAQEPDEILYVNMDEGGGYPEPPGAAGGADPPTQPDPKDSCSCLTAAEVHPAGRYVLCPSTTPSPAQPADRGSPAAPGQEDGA

[13] = target: T1, MAP kinase-interacting serine/threonine-protein kinase 2; assay: Inhibition of MNK2 assessed as enzyme activity at 10 uM relative to control; design: scale not given: the % may be the effect or the level left; how it was run: as §1
Target sequence in this assay (Q9HBH9 whole entry, looked up): as the sequence (Q9HBH9 whole entry) above

[14] = target: T1, MAP kinase-interacting serine/threonine-protein kinase 2; assay: Inhibition of MNK2
Target sequence in this assay (Q9HBH9 whole entry): as above

[15] = target: Receptor-type tyrosine-protein kinase FLT3 (Homo sapiens) (UniProt P36888); assay: Inhibition of FLT3 assessed as enzyme activity at 10 uM relative to control; design: scale not given: the % may be the effect or the level left; how it was run: as §1
[16] = target: MAP kinase-interacting serine/threonine-protein kinase 1 (Homo sapiens, UniProt Q9BUB5); assay: Inhibition of MNK1
Sequence of MAP kinase-interacting serine/threonine-protein kinase 1 (Q9BUB5 whole entry): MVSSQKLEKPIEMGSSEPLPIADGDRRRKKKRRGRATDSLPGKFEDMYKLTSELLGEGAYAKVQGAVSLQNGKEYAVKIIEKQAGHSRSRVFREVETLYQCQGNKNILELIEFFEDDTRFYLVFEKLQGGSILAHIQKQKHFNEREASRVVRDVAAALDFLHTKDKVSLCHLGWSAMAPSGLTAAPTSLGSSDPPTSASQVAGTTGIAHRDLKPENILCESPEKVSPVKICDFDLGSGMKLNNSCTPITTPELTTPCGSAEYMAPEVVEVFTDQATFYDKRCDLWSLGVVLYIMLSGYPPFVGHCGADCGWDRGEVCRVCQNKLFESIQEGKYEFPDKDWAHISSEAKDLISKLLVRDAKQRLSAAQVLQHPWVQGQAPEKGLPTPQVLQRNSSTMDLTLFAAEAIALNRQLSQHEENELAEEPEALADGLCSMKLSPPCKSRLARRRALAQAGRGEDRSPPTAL

[17] = target: Cyclin-dependent kinase 5 (Homo sapiens, UniProt Q00535); assay: Inhibition of CDK5
Sequence of Cyclin-dependent kinase 5 (Q00535 whole entry): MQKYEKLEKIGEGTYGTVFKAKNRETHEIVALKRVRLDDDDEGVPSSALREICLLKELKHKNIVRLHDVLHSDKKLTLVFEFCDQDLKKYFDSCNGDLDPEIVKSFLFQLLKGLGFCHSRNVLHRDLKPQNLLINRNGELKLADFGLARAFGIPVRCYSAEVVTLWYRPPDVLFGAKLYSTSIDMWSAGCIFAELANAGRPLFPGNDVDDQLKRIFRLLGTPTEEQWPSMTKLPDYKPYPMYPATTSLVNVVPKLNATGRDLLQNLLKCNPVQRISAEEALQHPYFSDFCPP

[18] = target: T7, Serine/threonine-protein kinase PLK4 (Homo sapiens) (UniProt O00444); assay: Inhibition of PLK4 assessed as enzyme activity at 10 uM relative to control; design: scale not given: the % may be the effect or the level left; how it was run: as §1
T7 sequence (whole entry): T5 sequence (O00444 whole entry)

SMILES	inhibition [1] [%]	IC50 [2] [µM]	further results
C[C@H]1CCC[C@@H](O)[C@@H](O)CC/C=C/c2cc(O)cc(O)c2C(=O)O1	25	1.35	
COc1cc2c(c(OC)c1)C(=O)O[C@@H](C)C/C=C/[C@@H](O)[C@@H](O)CC/C=C/2	13	> 10	
C[C@H]1CCC[C@@H](O)[C@@H](O)CCCCc2cc(O)cc(O)c2C(=O)O1	16	> 10	
CC(C)[C@H](CO)Nc1nc(Nc2cccc(Cl)c2)c2ncn(C(C)C)c2n1	94		
COc1cc(O)cc2c1C(=O)O[C@@H](C)C/C=C/[C@@H](O)[C@@H](O)CC/C=C/2	17	> 10	
C[C@@H]1C/C=C/[C@@H](O)[C@@H](O)CC/C=C/c2cc(O)cc(O)c2C(=O)O1	64	> 10	IC50 [3]: 19 µM
O=C1OCC/C=C/[C@@H](O)[C@@H](O)CC/C=C/c2cc(O)cc(O)c21	38	> 10	
C[C@H]1CCC[C@@H](O)[C@@H](O)CCC(=O)Cc2cc(O)cc(O)c2C(=O)O1	17	> 10	
C[C@H]1C/C=C/[C@@H](O)[C@@H](O)CCC(=NO)Cc2cc(O)cc(O)c2C(=O)O1 (mixture of isomers)	19	> 10	
C[C@H]1C/C=C/CCCC/C=C/c2cc(O)cc(O)c2C(=O)O1	17	1.61	
COc1cc(O)c2c(c1)/C=C/CC[C@H](O)[C@H](O)/C=C/C[C@H](C)OC2=O	49	> 10	IC50 [3]: 19 µM
C[C@H]1CCC[C@@H](O)[C@@H](O)CCC(O)Cc2cc(O)cc(O)c2C(=O)O1 (mixture of isomers)	6	> 10	
C[C@H]1C/C=C/[C@@H](O)[C@@H](O)CCC(=O)Cc2cc(O)cc(O)c2C(=O)O1	21	> 10	
COc1cc(O)c2c(c1)CCC[C@H](O)[C@H](O)C(=O)/C=C\C[C@H](C)OC2=O			INH [4]: 4 nM
COc1cc(O)cc2c1C(=O)O[C@@H](C)CCC[C@@H](O)[C@@H](O)CC/C=C/2	10	> 10	
COc1cc(O)c2c(c1)[C@H]1O[C@@H]1C[C@H](O)[C@H](O)C(=O)/C=C\C[C@H](C)OC2=O			INH [5]: 17 nM
C[C@H]1C/C=C/[C@@H](O)[C@@H](O)CC/C=C/c2cc(O)cc(O)c2C(=O)O1 [AIGIALOMYCIN D]	55	0.45	Kd [6]: 12 µM; IC50 [7]: 6 µM; Activity [8]: 4.7%; Kd [9]: 0.3 µM; Activity [10]: 7.2%; IC50 [3]: 21 µM; Kd [11]: 0.26 µM; Kd [12]: 1 µM; Activity [13]: 0.15%; Kd [14]: 0.16 µM; Activity [15]: 7.1%; IC50 [16]: 40 µM; IC50 [17]: 6 µM; Activity [18]: 9.6%
C[C@H]1C/C=C/[C@H]2OC(C)(C)O[C@H]2CC/C=C/c2cc(O)cc(O)c2C(=O)O1	19	0.58	
C[C@H]1C/C=C/[C@@H](O)[C@@H](O)CCC(O)Cc2cc(O)cc(O)c2C(=O)O1 (mixture of isomers)	8	> 10	
